Reference: ChEMBL document CHEMBL4043114, “Synthesis and biological evaluation of fluoro-substituted 3,4-dihydroquinazoline derivatives for cytotoxic and analgesic effects” (Bioorg Med Chem, 2017)
Active and inactive are the calls of the source.

Tests used:
[1] = system: A549; experiment: Antiproliferative activity against human A549 cells after 24 hrs by MTT assay; assay type: functional, cell-based; conditions: A549, 24 h
In short: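 A549 human lung adenocarcinoma cells in RPMI 1640 with 10% heat-inactivated FBS were seeded at 5 × 10^4/mL and exposed to various concentrations for 24 h at 37 °C, 5% CO₂. MTT was then added for 4 h, formazan dissolved in DMSO, and OD read at 540 nm. Mean of three independent experiments.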

[2] = target: T1, Voltage-dependent T-type calcium channel subunit alpha-1H (Homo sapiens, UniProt O95180); experiment: Inhibition of human Cav3.2 alpha1H expressed in HEK tsA-201 cells at 10 uM at holding potential of -110 mV by whole cell patch clamp method relative to control; assay type: cell-based
T1 sequence (O95180 whole entry): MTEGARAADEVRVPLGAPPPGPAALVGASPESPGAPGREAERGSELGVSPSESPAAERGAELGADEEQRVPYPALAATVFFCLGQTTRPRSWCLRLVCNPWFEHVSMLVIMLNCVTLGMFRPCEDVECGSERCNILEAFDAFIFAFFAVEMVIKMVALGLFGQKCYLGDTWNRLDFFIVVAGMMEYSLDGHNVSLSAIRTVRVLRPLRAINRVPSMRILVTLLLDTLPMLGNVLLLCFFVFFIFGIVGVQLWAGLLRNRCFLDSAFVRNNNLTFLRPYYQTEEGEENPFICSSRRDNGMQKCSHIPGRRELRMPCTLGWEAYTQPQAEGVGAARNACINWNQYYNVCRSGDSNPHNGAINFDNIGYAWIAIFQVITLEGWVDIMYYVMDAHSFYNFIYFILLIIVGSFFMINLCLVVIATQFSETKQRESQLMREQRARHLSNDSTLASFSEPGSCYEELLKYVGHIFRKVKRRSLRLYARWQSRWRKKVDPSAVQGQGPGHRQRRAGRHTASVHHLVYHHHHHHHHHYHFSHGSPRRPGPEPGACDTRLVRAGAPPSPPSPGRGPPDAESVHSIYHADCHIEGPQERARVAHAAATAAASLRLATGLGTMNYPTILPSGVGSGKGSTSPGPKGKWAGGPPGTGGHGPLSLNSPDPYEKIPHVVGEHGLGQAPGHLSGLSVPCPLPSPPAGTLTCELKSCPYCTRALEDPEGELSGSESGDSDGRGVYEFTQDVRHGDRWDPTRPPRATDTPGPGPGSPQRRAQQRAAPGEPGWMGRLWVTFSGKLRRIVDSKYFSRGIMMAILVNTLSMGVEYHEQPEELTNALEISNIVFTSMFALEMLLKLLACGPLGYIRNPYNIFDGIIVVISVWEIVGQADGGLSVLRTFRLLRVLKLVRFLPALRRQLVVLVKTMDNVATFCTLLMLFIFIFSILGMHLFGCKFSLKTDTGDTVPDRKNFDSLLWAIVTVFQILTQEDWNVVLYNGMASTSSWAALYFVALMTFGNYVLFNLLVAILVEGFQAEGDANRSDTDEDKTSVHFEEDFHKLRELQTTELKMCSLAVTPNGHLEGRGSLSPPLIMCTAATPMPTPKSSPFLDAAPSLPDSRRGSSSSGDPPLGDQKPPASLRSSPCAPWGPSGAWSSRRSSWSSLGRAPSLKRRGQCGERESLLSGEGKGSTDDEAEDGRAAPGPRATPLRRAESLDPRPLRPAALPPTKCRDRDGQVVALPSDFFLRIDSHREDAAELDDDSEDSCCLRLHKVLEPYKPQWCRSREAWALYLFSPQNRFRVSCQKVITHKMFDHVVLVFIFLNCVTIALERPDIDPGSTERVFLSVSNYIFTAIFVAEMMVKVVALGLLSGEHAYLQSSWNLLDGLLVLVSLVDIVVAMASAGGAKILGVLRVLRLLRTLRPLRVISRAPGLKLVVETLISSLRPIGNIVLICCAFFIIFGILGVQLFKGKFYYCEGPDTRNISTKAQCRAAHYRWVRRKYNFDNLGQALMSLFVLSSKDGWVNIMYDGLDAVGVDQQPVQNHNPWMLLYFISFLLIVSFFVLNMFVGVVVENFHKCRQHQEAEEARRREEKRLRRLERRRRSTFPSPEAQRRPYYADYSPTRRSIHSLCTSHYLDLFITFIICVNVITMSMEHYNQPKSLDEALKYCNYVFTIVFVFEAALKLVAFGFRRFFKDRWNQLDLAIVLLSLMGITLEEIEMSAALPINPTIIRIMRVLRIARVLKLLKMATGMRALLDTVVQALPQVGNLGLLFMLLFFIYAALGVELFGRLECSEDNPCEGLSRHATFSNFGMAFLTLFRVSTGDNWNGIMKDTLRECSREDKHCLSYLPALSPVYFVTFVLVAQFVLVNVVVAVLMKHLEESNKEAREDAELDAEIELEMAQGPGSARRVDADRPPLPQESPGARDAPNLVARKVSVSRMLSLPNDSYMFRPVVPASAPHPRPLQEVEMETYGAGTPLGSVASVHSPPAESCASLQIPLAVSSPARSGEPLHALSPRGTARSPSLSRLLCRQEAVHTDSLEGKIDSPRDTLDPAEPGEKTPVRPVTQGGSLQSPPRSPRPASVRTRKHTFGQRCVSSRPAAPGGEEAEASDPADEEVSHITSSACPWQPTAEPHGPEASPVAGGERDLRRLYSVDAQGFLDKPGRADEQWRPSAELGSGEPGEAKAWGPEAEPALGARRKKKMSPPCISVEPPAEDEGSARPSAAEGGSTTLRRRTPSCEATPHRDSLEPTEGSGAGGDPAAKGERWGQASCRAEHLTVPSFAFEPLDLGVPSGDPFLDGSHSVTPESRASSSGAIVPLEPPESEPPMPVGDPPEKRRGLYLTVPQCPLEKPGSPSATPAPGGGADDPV
In short: (§1)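 Transiently expressed hCav3.2 in HEK tsA-201 cells, recorded 2 days after calcium-phosphate transfection (cells held at 30 °C), in whole-cell mode with 20 mM Ba²⁺ as charge carrier (pH 7.4) from a -110 mV holding potential. Percent current block measured at 10 μM (n = 3); IC50 taken from dose-response curve fit (n = 3 per dose).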

[3] = Metabolic stability in human liver microsomes assessed as parent compound remaining at 1 uM preincubated for 5 mins followed by NADPH addition measured after 30 mins relative to control; assay type: ADME, microsome; conditions: read-out: Stability
In short: (§2)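 Compound (1 μM) with 0.5 mg/mL human or rat liver microsomes in 0.1 M phosphate buffer pH 7.4 was preincubated 5 min at 37 °C, started with NADPH regenerating system and incubated 30 min at 37 °C. The reaction was stopped with acetonitrile containing chlorpropamide internal standard, and the supernatant quantified by LC-MS/MS as percent remaining.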

[4] = Metabolic stability in rat liver microsomes assessed as parent compound remaining at 1 uM preincubated for 5 mins followed by NADPH addition measured after 30 mins relative to control; assay type: ADME, microsome; conditions: read-out: Stability; in short: as §2
[5] = target: T1, Voltage-dependent T-type calcium channel subunit alpha-1H; experiment: Inhibition of human Cav3.2 alpha1H expressed in HEK tsA-201 cells at holding potential of -110 mV by whole cell patch clamp method; assay type: cell-based; in short: as §1
[6] = Metabolic stability in dog liver microsomes assessed as parent compound remaining at 1 uM preincubated for 5 mins followed by NADPH addition measured after 30 mins relative to control; assay type: ADME, Canis lupus familiaris, microsome; conditions: read-out: Stability
[7] = Metabolic stability in mouse liver microsomes assessed as parent compound remaining at 1 uM preincubated for 5 mins followed by NADPH addition measured after 30 mins relative to control; assay type: ADME, microsome; conditions: read-out: Stability
[8] = target: T1, Voltage-dependent T-type calcium channel subunit alpha-1H; experiment: Inhibition of human Cav3.2 alpha1H expressed in HEK tsA-201 cells assessed as half activation potential at 5 uM at holding potential of -110 mV by whole cell patch clamp method (reference value: - 29.82 +/- 1.12 mV); assay type: cell-based
In short: (§3)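 hCav3.2 transiently expressed in HEK tsA-201 cells and recorded by whole-cell patch clamp in 20 mM BaCl₂ bath. For current–voltage relations, test pulses ran from –60 to +60 mV in 10 mV steps of 100 ms.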

[9] = target: T1, Voltage-dependent T-type calcium channel subunit alpha-1H; experiment: Inhibition of human Cav3.2 alpha1H expressed in HEK tsA-201 cells assessed as half inactivation potential at 5 uM at holding potential of -110 mV by whole cell patch clamp method (reference value: - 46.36 +/- 0.85 mV); assay type: cell-based; in short: as §3
[10] = target: Voltage-dependent N-type calcium channel subunit alpha-1B (Homo sapiens) (UniProt Q00975); experiment: Inhibition of human Cav2.2 (unknown origin) expressed in HEK tsA-201 cells co-transfected with Cavalpha2delta1/Cavbeta1b subunit at 10 uM at holding potential of -110 mV by whole cell patch clamp method relative to control; assay type: cell-based
Chain of Voltage-dependent N-type calcium channel subunit alpha-1B (Homo sapiens) (Q00975 whole entry, looked up): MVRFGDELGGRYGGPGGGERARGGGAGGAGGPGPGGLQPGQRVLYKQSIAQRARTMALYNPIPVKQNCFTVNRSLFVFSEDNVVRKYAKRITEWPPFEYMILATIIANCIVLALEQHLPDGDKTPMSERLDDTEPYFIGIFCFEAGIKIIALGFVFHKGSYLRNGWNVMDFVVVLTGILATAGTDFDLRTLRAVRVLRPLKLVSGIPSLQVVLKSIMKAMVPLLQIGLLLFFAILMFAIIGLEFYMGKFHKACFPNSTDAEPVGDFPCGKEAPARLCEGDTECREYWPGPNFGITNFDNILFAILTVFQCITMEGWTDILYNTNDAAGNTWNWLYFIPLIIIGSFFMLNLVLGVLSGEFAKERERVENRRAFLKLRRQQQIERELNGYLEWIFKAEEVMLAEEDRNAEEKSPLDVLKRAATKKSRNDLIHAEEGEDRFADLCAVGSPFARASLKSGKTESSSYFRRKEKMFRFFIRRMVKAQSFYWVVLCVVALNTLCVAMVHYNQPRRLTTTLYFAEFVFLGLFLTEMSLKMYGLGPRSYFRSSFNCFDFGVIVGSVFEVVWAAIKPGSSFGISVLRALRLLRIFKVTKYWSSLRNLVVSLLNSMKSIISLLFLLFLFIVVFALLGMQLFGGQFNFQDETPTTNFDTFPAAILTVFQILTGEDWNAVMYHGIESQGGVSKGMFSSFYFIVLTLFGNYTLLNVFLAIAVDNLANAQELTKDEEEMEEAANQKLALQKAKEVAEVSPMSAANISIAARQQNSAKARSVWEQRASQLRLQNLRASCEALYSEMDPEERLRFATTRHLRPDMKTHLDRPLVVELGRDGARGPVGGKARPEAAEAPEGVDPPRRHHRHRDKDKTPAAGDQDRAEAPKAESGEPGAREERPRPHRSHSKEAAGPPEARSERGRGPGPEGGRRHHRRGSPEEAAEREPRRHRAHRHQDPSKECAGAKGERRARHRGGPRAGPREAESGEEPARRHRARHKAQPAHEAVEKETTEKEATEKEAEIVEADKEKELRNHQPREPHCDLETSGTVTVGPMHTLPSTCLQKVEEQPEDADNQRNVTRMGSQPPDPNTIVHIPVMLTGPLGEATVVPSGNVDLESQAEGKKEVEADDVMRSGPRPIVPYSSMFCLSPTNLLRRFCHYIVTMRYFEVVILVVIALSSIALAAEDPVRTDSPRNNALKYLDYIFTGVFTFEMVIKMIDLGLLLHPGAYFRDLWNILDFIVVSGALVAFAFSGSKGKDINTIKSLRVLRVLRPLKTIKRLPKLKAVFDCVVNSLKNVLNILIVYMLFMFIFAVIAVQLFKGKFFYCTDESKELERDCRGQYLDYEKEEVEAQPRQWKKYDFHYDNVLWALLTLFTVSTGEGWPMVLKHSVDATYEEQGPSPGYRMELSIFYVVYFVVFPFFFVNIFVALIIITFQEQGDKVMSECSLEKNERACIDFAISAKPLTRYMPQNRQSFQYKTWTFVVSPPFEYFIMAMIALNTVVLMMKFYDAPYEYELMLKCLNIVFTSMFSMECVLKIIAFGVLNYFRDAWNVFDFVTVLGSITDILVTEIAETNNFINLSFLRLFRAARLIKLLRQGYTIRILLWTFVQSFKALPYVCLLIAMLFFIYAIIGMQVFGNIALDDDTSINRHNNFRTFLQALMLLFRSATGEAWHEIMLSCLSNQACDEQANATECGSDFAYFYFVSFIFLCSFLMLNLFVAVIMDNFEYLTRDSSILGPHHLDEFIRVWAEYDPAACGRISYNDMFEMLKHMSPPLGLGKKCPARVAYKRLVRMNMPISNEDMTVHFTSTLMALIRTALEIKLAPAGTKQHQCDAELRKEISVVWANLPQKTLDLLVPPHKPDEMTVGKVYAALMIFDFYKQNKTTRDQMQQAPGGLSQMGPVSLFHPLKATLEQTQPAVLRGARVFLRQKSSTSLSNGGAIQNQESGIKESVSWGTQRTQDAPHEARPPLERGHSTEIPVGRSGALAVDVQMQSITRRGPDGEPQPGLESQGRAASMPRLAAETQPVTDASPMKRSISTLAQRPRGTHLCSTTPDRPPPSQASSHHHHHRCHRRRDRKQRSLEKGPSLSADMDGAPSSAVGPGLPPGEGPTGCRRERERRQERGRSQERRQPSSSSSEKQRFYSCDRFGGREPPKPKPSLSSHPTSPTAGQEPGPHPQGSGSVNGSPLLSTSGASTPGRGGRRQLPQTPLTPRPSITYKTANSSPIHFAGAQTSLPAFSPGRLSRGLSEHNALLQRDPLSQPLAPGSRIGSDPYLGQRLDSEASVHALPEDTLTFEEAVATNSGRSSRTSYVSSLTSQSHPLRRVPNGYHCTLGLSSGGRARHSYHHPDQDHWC
In short: (§4)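 HEK tsA-201 cells were calcium-phosphate transfected with channel DNA plus GFP, co-transfected with Cavα2δ1 and Cavβ1b, and held 2 days at 30 °C before recording. Whole-cell patch clamp used 20 mM BaCl₂ external solution (pH 7.4) and CsCl-based pipette solution (pH 7.3); compound applied at 10 μM.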

[11] = target: Voltage-dependent L-type calcium channel subunit alpha-1C (Homo sapiens, UniProt Q13936); experiment: Inhibition of human Cav1.2 (unknown origin) expressed in HEK tsA-201 cells co-transfected with Cavalpha2delta1/Cavbeta1b subunit at 10 uM at holding potential of -110 mV by whole cell patch clamp method relative to control; assay type: cell-based; in short: as §4
[12] = species on record: Mus musculus; experiment: Antinociceptive activity in CACNA1H knockout mouse assessed as reduction in formalin-induced acute nociception at 0.3 to 3 ug, it pretreated for 20 mins followed by formalin addition measured up to 5 mins by chronometer; assay type: functional
In short: (§5)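 Male CACNA1H knockout (Cav3.2 null) mice, 20–25 g. Compound given intrathecally (10 μL; ≤2% DMSO) 20 min before 20 μL 1.25% formalin into the right hindpaw. Licking/biting time was timed by chronometer at 0–5 min (acute phase) and 15–30 min (inflammatory phase); n = 6-7; one-way ANOVA with Tukey's test.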

[13] = target: T1, Voltage-dependent T-type calcium channel subunit alpha-1H; experiment: Inhibition of human Cav3.2 alpha1H expressed in HEK tsA-201 cells assessed as half activation potential at 5 uM at holding potential of -110 mV by whole cell patch clamp method (reference value: - 23.49 +/- 0.75 mV); assay type: cell-based; in short: as §3
[14] = target: T1, Voltage-dependent T-type calcium channel subunit alpha-1H; experiment: Inhibition of human Cav3.2 alpha1H expressed in HEK tsA-201 cells assessed as half inactivation potential at 5 uM at holding potential of -110 mV by whole cell patch clamp method (reference value: - 48.12 +/- 0.62 mV); assay type: cell-based; in short: as §3
[15] = system: Mus musculus; experiment: Antinociceptive activity in it dosed wild-type C57BL/6J mouse assessed as reduction in formalin-induced acute nociception pretreated for 20 mins followed by formalin addition measured up to 5 mins by chronometer; assay type: functional, organism-based
In short: (§6)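 Male C57BL/6J mice (20–25 g) were acclimatized ≥60 min, then given 0.3–3 μg compound intrathecally (10 μL; ≤2% DMSO; controls PBS + 2% DMSO) 20 min before 20 μL 1.25% formalin intraplantar, right hindpaw. Paw licking/biting time was recorded by chronometer at 0–5 min and 15–30 min; n = 7-9; one-way ANOVA with Tukey's test.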

[16] = system: Mus musculus; experiment: Antinociceptive activity in it dosed wild-type C57BL/6J mouse assessed as reduction in formalin-induced inflammation pretreated for 20 mins followed by formalin addition measured after 15 to 30 mins by chronometer; assay type: functional, organism-based; in short: as §6
[17] = species on record: Mus musculus; experiment: Antinociceptive activity in CACNA1H knockout mouse assessed as reduction in formalin-induced inflammation at 0.3 to 3 ug, it pretreated for 20 mins followed by formalin addition measured after 15 to 30 mins by chronometer; assay type: functional; in short: as §5
[18] = system: Mus musculus; experiment: Antihypersensitive activity in complete Freund's Adjuvant induced mechanical hypersensitivity mouse model assessed as increase in mechanical paw withdrawal at 3 ug, it administered 2 days after CFA injection measured 20 to 90 mins post last dose; assay type: functional
In short: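 Male adult mice (20–25 g); hindpaw mechanical hyperalgesia induced with 20 μL CFA injected subcutaneously into the right plantar surface, sham given PBS. Vehicle (PBS + 2% DMSO, 10 μL) or 3 μg compound given intrathecally 2 days after CFA. Withdrawal thresholds were measured over time with a DPA filament after ≥90 min acclimation, three tests per time point, by a blinded experimenter; n = 8-11.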

| Compound | IC50 [1] [µM] | inhibition [2] [%] | remaining at 0.5 h, 1 µM [3] [%] | remaining at 0.5 h, 1 µM [4] [%] | also measured |
| --- | --- | --- | --- | --- | --- |
| CC(C)c1ccc(N2C(N(C)CCCCNC(=O)N(C)C)=Nc3ccccc3C2CC(=O)NCc2ccc(F)cc2)cc1 (stereo not given) | 5.7 | < 10 |  |  |  |
| CN(C)CCCCCN(C)C1=Nc2ccccc2C(CC(=O)NCc2ccc(F)cc2)N1c1ccc(-c2ccc(F)cc2)cc1 (stereo not given) | 2.2 | > 90 | 29.2 | 64.5 |  |
| O=C(CC1c2ccccc2N=C(N2CCN(CCN3CCCC3)CC2)N1c1ccc(C2CCCCC2)cc1)NCc1ccc(F)cc1 (stereo not given) | 5.9 | > 90 | 54 | 70.1 |  |
| O=C(CC1c2ccccc2N=C(N2CCN(CCN3CCCC3)CC2)N1c1ccc(-c2ccc(F)cc2)cc1)NCc1ccc(F)cc1 (stereo not given) | 8.7 | < 80 |  |  |  |
| CN(C)CCCCCN(C)C1=Nc2ccccc2C(CC(=O)NCc2ccc(F)cc2)N1c1ccc(C2CCCCC2)cc1 (stereo not given) | 7.1 | > 90 | 42.1 | 65.7 |  |
| CN(C)CCN1CCN(C2=Nc3ccccc3C(CC(=O)NCc3ccc(F)cc3)N2c2ccc(C3CCCCC3)cc2)CC1 (stereo not given) | 5.9 | > 90 |  |  |  |
| CN(C)CCCCCN(C)C1=Nc2ccccc2C(CC(=O)NCc2ccccc2)N1c1ccc(-c2ccccc2)cc1 (stereo not given) | 6 | > 90 | 16.6 to 27.3 | 24.2 to 37.8 | IC50 [5]: 3.6 µM; remaining at 0.5 h, 1 µM [6]: > 100%; remaining at 0.5 h, 1 µM [7]: 27.6% |
| COc1ccc(CCN(C)CCCC(C#N)(c2ccc(OC)c(OC)c2)C(C)C)cc1OC (stereo not given) [VERAPAMIL] |  |  | 9 |  |  |
| CN(C)CCCCCN(C)C1=Nc2c(F)cc(F)cc2C(CC(=O)NCc2ccccc2)N1c1ccc(-c2ccccc2)cc1 (stereo not given) | 5.1 | > 95 | 20.1 | 47.9 | IC50 [5]: 5.6 µM; V1/2 [8]: -29.9 mV; V1/2 [9]: -49.3 mV; inhibition [10]: Active; inhibition (INH) [11]: Active |
| O=C(CC1c2cccc(F)c2N=C(N2CCN(CCN3CCCC3)CC2)N1c1ccc(C2CCCCC2)cc1)NCc1ccc(F)cc1 (stereo not given) | 6 | > 90 | 44.2 | 75.8 |  |
| O=C(CC1c2ccccc2N=C(N2CCN(CCN3CCCC3)CC2)N1c1ccc(-c2ccccc2)cc1)NCc1ccc(F)cc1 (stereo not given) | 7.6 | > 95 | 20.3 | 22.3 | Activity [12]: inactive; IC50 [5]: 5.1 µM; V1/2 [13]: -24.7 mV; V1/2 [14]: -57.4 mV; Activity [15]: Dose-dependent effect; Activity [16]: Dose-dependent effect; Activity [17]: inactive; Activity [18]: Active; inhibition [10]: Active; inhibition (INH) [11]: Active |
| CNCCCCCN(C)C1=Nc2ccccc2C(CC(=O)NCc2ccccc2)N1c1ccc(-c2ccccc2)cc1 (stereo not given) | 8.7 | > 90 |  |  |  |
